High-throughput results as filed in PubChem BioAssay.
Rows were chosen to be rich in hits. Some 3.7% of all compounds tested hit in one or more screens of this group.
MPTP inh: permeability transition pore inhibition | isolated mouse mitochondria, Ca2+ swelling absorbance, 30 min | inhibition, % at 10 µM | actives 1.4% (n = 360,000) | AID 602449;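 active means inhibition of 50% or more, scaled per plate between neutral and stimulator controls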;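 further: 0% = DMSO wells given calcium and 100% = 1 mM EGTA wells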
proCasp7 act: counter-screen: procaspase-7 (human) activation. P55210. recombinant procaspase-7, Ac-DEVD-pNA absorbance 405 nm; D23A/D198A/D206A triple mutant, cannot self-cleave; scale: DMSO 0, 5 µM enzyme 100. activation, % at 8.5 µM. actives 0.093% (n = 330,000);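 active means percent activation above the screen-wide mean plus 3 SD, cut at about 25% in these data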
Target sequence (P55210 whole entry D23A/D198A/D206A): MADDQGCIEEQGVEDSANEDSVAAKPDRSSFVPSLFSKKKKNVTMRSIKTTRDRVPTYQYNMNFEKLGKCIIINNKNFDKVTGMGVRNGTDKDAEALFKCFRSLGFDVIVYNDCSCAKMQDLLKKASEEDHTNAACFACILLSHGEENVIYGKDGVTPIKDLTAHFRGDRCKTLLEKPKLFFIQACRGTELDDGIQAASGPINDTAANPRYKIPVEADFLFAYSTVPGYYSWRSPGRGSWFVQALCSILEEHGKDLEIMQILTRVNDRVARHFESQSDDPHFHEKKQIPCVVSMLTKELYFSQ
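System: Uncleavable procaspase-7 mutant enzyme; Amount: 2 µM procaspase-7 mutant as dispensed; Schedule: 1 h compound preincubation, 2 h substrate cleavage, 25 °C; Measured by: 405 nm absorbance of p-nitroaniline; Evaluation: percent activation from buffer-corrected 0–120 min absorbance change; Control set: low DMSO alone, high DMSO plus 5 µM PC-7.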
NR3A LBD binder: modulates the human NR3A ligand-binding domain; NR3A LBD differential scanning fluorimetry, Tm shift; 0% = protein alone, 100% = glycine-bound protein; actives 2.5% (n = 340,000); Tm shift relative to glycine control, % at 25 µM; AID 1259313;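 active means melting temperature shift of at least 10% of the positive control shift, at one fixed dose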
procasp3 activ: activators of human procaspase-3 | recombinant procaspase-3 D3A, Ac-DEVD-pNA absorbance 405 nm | P42574 | activation, % at 8.5 µM | actives 0.11% (n = 330,000);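 active means activation above the mean of all tested compounds plus 3 SD, cut at about 21% in these data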;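 further: 0% = DMSO alone and 100% = DMSO wells spiked with extra 5 µM PC-3 D3A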
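material = Procaspase-3 D3A mutant | probe or stimulus = Ac-DEVD-pNA | compound = single dose, 8.5 µM nominal compound, 0.8% DMSO | timing = 1 h preincubation, 2 h reaction | measured by = 405 nm absorbance of p-nitroaniline, reads at 0 and 120 min | benchmarks = DMSO-only low control, 5 µM PC-3 D3A high control | repeats = singlicate, each compound tested once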
aDG glyco act: alpha-DG glycosylation activation; Pro5-aDG cells, alpha-DG glycosylation AlphaScreen (IIH6); 0% Pro5, 100% B10-LARGE cell signal; activation, % at 10 µM; actives 0.22% (n = 360,000); AID 624168;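 active means activation of at least 8% versus controls, or a plate z-score of at least 8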;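 further: Pro5 are CHO cells carrying HIG-tagged alpha-DG that lacks glycosylation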
The depositor's hits bear a star; . = not tested or not shown.

SMILES	MPTP inh	proCasp7 act	NR3A LBD binder	procasp3 activ	aDG glyco act
CC(C)(C)NC(=O)C1c2ccccc2OCC(=O)N1Cc1ccccn1 (configuration not stated)	-2	.	.	.	0
Cc1nc(-c2ccccc2)sc1C(N)=O	1	-8	19*	4	0
C[C@@H]1CN([C@H](C)CO)C(=O)CCCn2nncc2CO[C@H]1CN(C)Cc1cccnc1	-1	.	.	.	0
COc1ccc(OC)c(S(=O)(=O)n2nc(-c3ccccc3)cc2N)c1	-2	7	22*	7	0
Cc1cc(C(=O)NC2CC(C)(C)Cc3c2cnn3-c2cccc(F)c2)nn1C (configuration not stated)	0	12	12*	-2	0
Cc1ccccc1OCC(=O)NNC(=O)c1ccoc1C	-1	7	2	5	0
CCCC1=NN2C(=N)/C(=C\c3cc(C)n(-c4cc(C)cc(C)c4)c3C)C(=O)N=C2S1	12	-22	12*	-34	0
O=C(N/N=C/c1c[nH]c2ccccc12)c1cc(Br)ccc1O	3	-6	34*	-5	0
CCOC(=O)C1=C(N)Oc2cc(O)ccc2C1c1cccnc1 (configuration not stated)	2	8	0	1	0
COc1ccc(CN(CCC(C)C)S(=O)(=O)c2ccccc2Br)cc1	-1	2	4	-6	1
CC(=O)NCCNc1nc2c(-c3cccc(C)c3)nnn2c2ccccc12	1	12	-3	5	0
CCCS(=O)(=O)NC(=O)C1(C)CCCN(C(=O)c2cc(F)ccc2C)C1 (configuration not stated)	-1	.	.	.	0
Cc1ccc(C(=O)NCC(=O)OCC(=O)c2cc(C)n(Cc3ccco3)c2C)cc1	-19	-5	0	1	0
O=C(N/N=C/c1ccc2c(c1)OCO2)c1sc2cccc(Cl)c2c1Cl	-1	11	24*	4	0
COc1cc(/C=C2/NC(=O)N(Cc3ccccc3F)C2=O)cc(OC)c1O	2	0	1	-5	0
Cc1ccc(NC(=O)CNC(=O)c2cccs2)cc1S(=O)(=O)Nc1ccc(Cl)cc1	5	-1	12*	-4	0
CC(C)NC(=O)C1(C)CCN1C(=O)c1ccccc1Oc1ccccc1 (configuration not stated)	-1	.	.	.	0
O=C(c1ccccc1F)N1CCN(c2ccccc2F)CC1	0	7	12*	9	0
O=C(COC(=O)CCc1c[nH]c2ccccc12)Nc1cc([N+](=O)[O-])ccc1Cl	0	2	1	4	0
CO[C@H]1CN(C)C(=O)c2ccc(NC(=O)C3CCC3)cc2OC[C@H](C)N(Cc2ccccn2)C[C@@H]1C	4	.	.	.	0
CC(C#N)(NC(=O)CN1CCN(S(=O)(=O)c2ccc(Br)cc2Cl)CC1)C1CC1 (configuration not stated)	-1	-7	10*	8	0
CCn1c(=O)c2c3c(sc2n2c(=S)[nH]nc12)CCC3	-1	-3	1	-1	0
Cc1[nH]c2ccccc2c1/C=N/NC(=O)c1ccccc1	0	4	-4	1	0
Cc1ccc(-c2nn(-c3ccc(F)cc3)cc2C(=O)NCCCN2CCCC2=O)cc1	-2	.	3	.	0
CC1(C(=O)NCC2CCOCC2)Cc2c(-c3cccc(C(F)(F)F)c3)ccnc2O1 (configuration not stated)	0	.	.	.	0
O=C(NN=Cc1ccc(O)cc1)c1ccccc1NS(=O)(=O)c1cccs1	1	-1	1	0	0
CCOc1ccccc1NC(=O)c1cc(C(=O)c2cc(Br)ccc2O)coc1=N	44	1	25*	7	0
CCN1C(=O)/C(=C\C(=O)c2cccs2)c2cc(Br)ccc21	-2	-6	32*	-9	0
Cc1cc(CNC(=O)c2cccc3c2C(=O)c2ccc(-c4ccc(F)cc4OCc4ccccc4)cc2S3(=O)=O)c(C(F)(F)F)o1	2	-1	17*	-3	-1
Cc1ccc(NC(=O)c2sc3ncn(CC(=O)N4CCN(c5ccccn5)CC4)c(=O)c3c2C)cc1	-1	.	.	.	0
